Measurements: ChEMBL document CHEMBL4808210, “Mapping Chromone-3-Phenylcarboxamide Pharmacophore: Quid Est Veritas?” (J Med Chem, 2021)
Calls of active or inactive are those of the source. The calls are words filed in the database; no cut-off is given here.

Assays:
[1] = target: T1, Amine oxidase [flavin-containing] B (Homo sapiens, UniProt P27338); assay: Inhibition of recombinant human MAO-B expressed in baculovirus infected BTI-TN- 5B1-4 insect cells using kynuramine as substrate preincubated for 10 mins in presence of substrate followed by enzyme addition and measured every minute for 30 mins by spectrophotometry analysis; assay type: cell-based
T1 sequence (P27338 whole entry): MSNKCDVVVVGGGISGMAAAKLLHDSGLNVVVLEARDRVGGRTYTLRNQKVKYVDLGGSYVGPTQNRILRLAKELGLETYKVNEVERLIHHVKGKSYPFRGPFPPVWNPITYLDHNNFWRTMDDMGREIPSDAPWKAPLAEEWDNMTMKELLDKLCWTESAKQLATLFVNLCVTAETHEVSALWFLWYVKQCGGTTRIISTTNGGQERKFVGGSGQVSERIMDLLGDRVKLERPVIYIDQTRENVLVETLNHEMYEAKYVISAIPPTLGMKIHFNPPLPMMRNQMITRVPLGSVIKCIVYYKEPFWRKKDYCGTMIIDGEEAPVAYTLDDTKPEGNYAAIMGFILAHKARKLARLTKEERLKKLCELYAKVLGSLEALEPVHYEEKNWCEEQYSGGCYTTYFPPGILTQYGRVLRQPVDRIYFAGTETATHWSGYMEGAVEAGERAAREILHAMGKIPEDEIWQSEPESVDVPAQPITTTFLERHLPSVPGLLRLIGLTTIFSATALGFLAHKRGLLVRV

Homo sapiens = species on record: Homo sapiens; assay: Selectivity index, ratio of IC50 for recombinant human MAO-A expressed in baculovirus infected BTI-TN- 5B1-4 insect cells to IC50 for recombinant human MAO-B expressed in baculovirus infected BTI-TN- 5B1-4 insect cells using kynuramine as substrate preincubated for 10 mins in presence of substrate followed by enzyme addition and measured every minute for 30 mins by spectrophotometry analysis
Procedure, shortened: (§1)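 Recombinant hMAO-A and hMAO-B were assayed with kynuramine as substrate. Percent inhibition was taken at 10 μM, the highest concentration tested. Where the hMAO-A IC₅₀ was not reached, it was taken as 10 μM.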

MAO-A = target: T2, MAO-A (Homo sapiens, UniProt P21397); assay: Inhibition of recombinant human MAO-A expressed in baculovirus infected BTI-TN- 5B1-4 insect cells at 10 uM using kynuramine as substrate preincubated for 10 mins in presence of substrate followed by enzyme addition and measured every minute for 30 mins by spectrophotometry analysis relative to control; conditions: probe kynuramine, time 40 min; procedure, shortened: as §1
T2 sequence (P21397 whole entry): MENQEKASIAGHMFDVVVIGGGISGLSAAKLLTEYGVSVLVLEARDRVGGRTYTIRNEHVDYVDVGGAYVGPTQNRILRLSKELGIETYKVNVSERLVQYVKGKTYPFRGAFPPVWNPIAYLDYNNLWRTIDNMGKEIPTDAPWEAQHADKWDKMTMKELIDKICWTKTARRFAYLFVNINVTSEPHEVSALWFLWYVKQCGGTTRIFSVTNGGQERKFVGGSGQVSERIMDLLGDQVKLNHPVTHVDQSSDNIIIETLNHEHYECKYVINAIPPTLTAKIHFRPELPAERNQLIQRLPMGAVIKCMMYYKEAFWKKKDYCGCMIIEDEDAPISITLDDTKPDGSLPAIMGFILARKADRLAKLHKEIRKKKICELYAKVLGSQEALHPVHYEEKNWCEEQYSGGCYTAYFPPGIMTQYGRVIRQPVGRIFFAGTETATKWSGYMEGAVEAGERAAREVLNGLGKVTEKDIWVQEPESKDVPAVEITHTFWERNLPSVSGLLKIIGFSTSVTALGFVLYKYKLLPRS

[2] = target: T1, Amine oxidase [flavin-containing] B; assay: Inhibition of recombinant human MAO-B expressed in baculovirus infected BTI-TN- 5B1-4 insect cells at 10 uM using kynuramine as substrate preincubated for 10 mins in presence of substrate followed by enzyme addition and measured every minute for 30 mins by spectrophotometry analysis relative to control; conditions: BTI-TN-5B1-4, human, 0.5 h, time 40 min; procedure, shortened: as §1
[3] = Solubility of the compound in phosphate buffer at > 10 uM; assay type: physicochemical
SH-SY5Y [4] = assay: Cytotoxicity against human SH-SY5Y cells assessed as effect on NR uptake at 1 to 10 uM measured after 24 hrs by neutral red uptake assay; assay type: cell-based; conditions: dose 1-10 µM
Procedure, shortened: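 Differentiated SH-SY5Y cells were exposed to compounds at 1 and 10 μM for 24 h. Lysosomal activity was read as neutral red dye uptake and compared with untreated cells. Mean ± SEM of at least three independent experiments run in triplicate.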

[5] = target: T3, Amine oxidase [flavin-containing] A (Homo sapiens, UniProt P21397); assay: Inhibition of recombinant human MAO-A expressed in baculovirus infected BTI-TN- 5B1-4 insect cells using kynuramine as substrate preincubated for 10 mins in presence of substrate followed by enzyme addition and measured every minute for 30 mins by spectrophotometry analysis; procedure, shortened: as §1
T3 sequence (P21397 whole entry): T2 sequence (P21397 whole entry)

Caco-2 = assay: Cytotoxicity against human Caco-2 cells assessed as effect on cell viability at 1 to 10 uM measured after 24 hrs by MTT assay; assay type: cell-based; conditions: caco-2, 24 h, dose 1-10 µM
Procedure, shortened: (§2)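 Caco-2 cells, and SH-SY5Y cells first differentiated toward a dopaminergic-like phenotype, were treated for 24 h with compounds at 1 and 10 μM. Metabolic activity was read as MTT reduction to formazan, relative to untreated cells. Mean ± SEM of at least three independent experiments, each in triplicate.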

SH-SY5Y [6] = assay: Cytotoxicity against human SH-SY5Y cells assessed as reduction in cell viability at 10 uM measured after 24 hrs by MTT assay relative to control; assay type: cell-based; procedure, shortened: as §2
MCF7 [7] = assay: Cytotoxicity against human MCF7 cells at 10 uM incubated for 24 to 48 hrs by Celltiter-Glo assay relative to control; assay type: cell-based; conditions: mcf7, 10 µM, time 24-48 hrs
Procedure, shortened: (§3)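 Cells (HEK-293, HUVEC, MCF-7) exposed to test compounds at 10 μM for 24 h; cytotoxicity read in triplicate with a luminescence kit measuring intracellular ATP levels.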

[8] = target: ATP-dependent translocase ABCB1 (Homo sapiens, UniProt P08183); assay: Modulation of P-gp-mediated Rhodamine-123 efflux in human Caco-2 cells assessed as Rhodamine-123 accumulation at 10 uM pretreated for 30 mins in presence or absence of Zos followed by Rho-123 addition and measured after 90 mins by fluorescence spectroscopy; assay type: cell-based; conditions: caco-2, 2 h, time 120 min
Chain of ATP-dependent translocase ABCB1 (P08183 whole entry): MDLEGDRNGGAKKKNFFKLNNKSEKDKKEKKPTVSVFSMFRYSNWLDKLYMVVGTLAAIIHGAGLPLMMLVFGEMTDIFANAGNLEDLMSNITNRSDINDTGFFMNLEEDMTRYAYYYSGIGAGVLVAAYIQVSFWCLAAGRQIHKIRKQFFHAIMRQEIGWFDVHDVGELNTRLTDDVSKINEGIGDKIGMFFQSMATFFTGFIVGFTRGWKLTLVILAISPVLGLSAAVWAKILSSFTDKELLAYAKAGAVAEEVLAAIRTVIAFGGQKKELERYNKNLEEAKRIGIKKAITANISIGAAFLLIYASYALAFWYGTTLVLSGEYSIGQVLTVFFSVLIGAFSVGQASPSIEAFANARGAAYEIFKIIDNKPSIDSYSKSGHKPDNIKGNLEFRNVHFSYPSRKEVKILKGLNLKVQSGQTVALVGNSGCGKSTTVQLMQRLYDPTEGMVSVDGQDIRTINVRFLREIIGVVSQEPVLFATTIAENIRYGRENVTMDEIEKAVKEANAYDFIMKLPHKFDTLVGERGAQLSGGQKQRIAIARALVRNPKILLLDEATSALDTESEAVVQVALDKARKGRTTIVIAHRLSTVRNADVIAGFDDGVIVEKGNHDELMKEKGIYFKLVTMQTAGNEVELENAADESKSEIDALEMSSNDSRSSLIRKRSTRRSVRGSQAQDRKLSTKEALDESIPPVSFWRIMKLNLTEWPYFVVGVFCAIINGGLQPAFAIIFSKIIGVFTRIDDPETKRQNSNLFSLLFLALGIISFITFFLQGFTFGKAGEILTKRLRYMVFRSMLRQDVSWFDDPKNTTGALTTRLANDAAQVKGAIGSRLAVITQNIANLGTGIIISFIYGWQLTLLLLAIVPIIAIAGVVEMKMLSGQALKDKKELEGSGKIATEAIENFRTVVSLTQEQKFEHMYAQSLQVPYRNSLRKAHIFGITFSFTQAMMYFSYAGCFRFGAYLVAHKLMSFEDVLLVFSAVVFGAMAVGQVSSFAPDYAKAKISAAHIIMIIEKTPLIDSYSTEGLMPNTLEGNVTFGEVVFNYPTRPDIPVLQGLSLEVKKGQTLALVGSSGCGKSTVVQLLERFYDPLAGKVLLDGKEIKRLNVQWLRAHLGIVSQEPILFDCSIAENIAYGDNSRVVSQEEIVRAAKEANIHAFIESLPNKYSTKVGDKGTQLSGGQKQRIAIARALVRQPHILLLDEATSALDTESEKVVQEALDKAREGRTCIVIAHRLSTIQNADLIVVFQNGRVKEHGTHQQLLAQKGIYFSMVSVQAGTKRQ
Procedure, shortened: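 Caco-2 cells were exposed to compounds at 10 μM during incubation with the P-gp substrate rhodamine 123 (5 μM). Zosuquidar served as the specific P-gp inhibitor. Cellular rhodamine 123 was read by fluorescence spectroscopy. Mean ± SEM of at least three independent experiments in triplicate.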

SH-SY5Y [9] = assay: Protection against iron(III)-induced damage in human SH-SY5Y cells assessed as increase in lysosomal activity at 1 to 10 uM pretreated for 30 mins followed by iron(III) treatment at 1500 uM after 24 hrs by NR uptake assay; assay type: functional, cell-based; conditions: dose 1-10 µM, time 24.5 hrs
Procedure, shortened: (§4)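 Differentiated SH-SY5Y cells were pretreated with compounds at 1 or 10 μM for 30 min, then exposed to iron(III) at 1000 or 1500 μM for 24 h. Viability was read by neutral red uptake. Mean ± SD of three independent experiments, two-way ANOVA.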

HEK293 [10] = assay: Cytotoxicity against HEK293 cells incubated for 24 to 48 hrs by Celltiter-Glo assay; assay type: cell-based, Homo sapiens
SH-SY5Y [11] = assay: Protection against iron(III)-induced damage in human SH-SY5Y cells assessed as increase in lysosomal activity at 1 to 10 uM pretreated for 30 mins followed by iron(III) treatment at 1000 uM after 24 hrs by NR uptake assay; assay type: functional, cell-based; conditions: dose 1-10 µM, time 24.5 hrs; procedure, shortened: as §4
HEK293 [12] = assay: Cytotoxicity against HEK293 cells at 10 uM incubated for 24 to 48 hrs by Celltiter-Glo assay relative to control; assay type: cell-based; conditions: human, hek293, 10 µM, time 24-48 hrs; procedure, shortened: as §3
MCF7 [13] = assay: Cytotoxicity against human MCF7 cells incubated for 24 to 48 hrs by Celltiter-Glo assay; assay type: cell-based
HUVEC [14] = assay: Cytotoxicity against HUVEC cells incubated for 24 to 48 hrs by Celltiter-Glo assay; assay type: cell-based, Homo sapiens
HUVEC [15] = assay: Cytotoxicity against HUVEC cells at 10 uM incubated for 24 to 48 hrs by Celltiter-Glo assay relative to control; assay type: cell-based; conditions: human, time 24-48 hrs; procedure, shortened: as §3
hERG = hERG (Homo sapiens, UniProt Q12809); assay: Inhibition of human ERG at 10 uM incubated for 2 hrs by fluorescence polarization assay relative to control
Chain of hERG (Q12809 whole entry): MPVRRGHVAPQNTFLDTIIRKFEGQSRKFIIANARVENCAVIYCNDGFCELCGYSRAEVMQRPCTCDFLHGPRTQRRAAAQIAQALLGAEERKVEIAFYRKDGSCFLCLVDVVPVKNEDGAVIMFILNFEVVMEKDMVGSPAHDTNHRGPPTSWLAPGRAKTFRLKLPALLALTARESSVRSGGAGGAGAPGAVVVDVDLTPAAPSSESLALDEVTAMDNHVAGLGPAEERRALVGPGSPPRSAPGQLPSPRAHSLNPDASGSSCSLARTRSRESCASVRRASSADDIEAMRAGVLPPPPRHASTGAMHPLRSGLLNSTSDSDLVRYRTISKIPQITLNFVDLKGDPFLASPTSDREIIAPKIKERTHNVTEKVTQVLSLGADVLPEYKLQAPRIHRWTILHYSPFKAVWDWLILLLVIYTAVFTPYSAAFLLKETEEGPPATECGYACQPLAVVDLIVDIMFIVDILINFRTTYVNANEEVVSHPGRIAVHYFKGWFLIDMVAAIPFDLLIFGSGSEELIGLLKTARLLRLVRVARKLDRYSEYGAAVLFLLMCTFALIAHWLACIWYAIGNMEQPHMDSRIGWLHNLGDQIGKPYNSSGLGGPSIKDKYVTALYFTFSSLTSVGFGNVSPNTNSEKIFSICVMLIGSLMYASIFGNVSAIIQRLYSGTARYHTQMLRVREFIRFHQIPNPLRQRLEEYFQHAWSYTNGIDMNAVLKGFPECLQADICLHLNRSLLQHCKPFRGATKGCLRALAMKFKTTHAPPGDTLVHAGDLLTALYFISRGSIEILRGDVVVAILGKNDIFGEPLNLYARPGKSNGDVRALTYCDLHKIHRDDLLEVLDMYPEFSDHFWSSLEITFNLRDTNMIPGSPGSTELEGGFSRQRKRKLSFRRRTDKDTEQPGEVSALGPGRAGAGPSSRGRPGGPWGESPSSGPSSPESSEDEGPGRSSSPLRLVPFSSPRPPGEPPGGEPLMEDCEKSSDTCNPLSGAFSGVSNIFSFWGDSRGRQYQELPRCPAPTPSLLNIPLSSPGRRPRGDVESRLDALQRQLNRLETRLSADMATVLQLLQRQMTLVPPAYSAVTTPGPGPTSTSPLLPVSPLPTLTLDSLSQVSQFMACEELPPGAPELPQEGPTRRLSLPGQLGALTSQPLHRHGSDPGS
Procedure, shortened: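 hERG binding was measured by fluorescence polarization, using a homogenized membrane preparation containing hERG plus a fluorescent tracer. A drop in FP signal from tracer displacement was read as inhibition. Compounds were tested at 10 μM.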

[16] = target: T1, Amine oxidase [flavin-containing] B; assay: Time dependent inhibition of recombinant human MAO-B expressed in baculovirus infected BTI-TN- 5B1-4 insect cells assessed as increase in enzyme activity at IC80 measured after 120 mins; conditions: bti-tn-5b1-4, 2 h

## Cc1ccc(NC(=O)C2COc3ccccc3C2)cc1C (centres undefined)
[1]
  IC50: 1780 nM
Homo sapiens
  Ratio IC50: > 5.62
MAO-A
  inhibition at 0.5 h, 10 µM: 19.6%

## COc1ccc(NC(=O)C2=Cc3ccccc3OC2)cc1OC
[1]
  IC50: 2870 nM
Homo sapiens
  Ratio IC50: > 3.48
MAO-A
  inhibition at 0.5 h, 10 µM: 20.2%

## COc1ccc(NC(=O)C2COc3ccccc3C2)cc1OC (centres undefined)
[2]
  inhibition at 10 µM: 14%
MAO-A
  inhibition at 0.5 h, 10 µM: 11.8%

## COc1ccc(NC(=O)c2cc3ccccc3oc2=O)cc1OC
[3]
  solubility: Insoluble

## Cc1ccc(NC(=O)C2=Cc3ccccc3OC2)cc1C
SH-SY5Y [4]
  Activity: Non-Toxic
[1]
  IC50: 45.7 nM
Homo sapiens
  Ratio IC50: 300
[5]
  IC50: 13700 nM
Caco-2
  Activity: Non-Toxic

## O=C(Nc1cccc(Cl)c1)c1coc2ccccc2c1=O
SH-SY5Y [6]
  Activity: < 85%
SH-SY5Y [4]
  Activity: Non-Toxic
MCF7 [7]
  Activity: < 10%
[8]
  Activity: Not Active
SH-SY5Y [9]
  Activity: inactive
Caco-2
  Activity: Non-Toxic
HEK293 [10]
  IC50: Not Active
SH-SY5Y [11]
  Activity: inactive
HEK293 [12]
  Activity: < 10%
MCF7 [13]
  IC50: Not Active
HUVEC [14]; huvec
  IC50: Not Active
HUVEC [15]
  Activity: < 10%
hERG
  inhibition at 2 h, 10 µM: < 10%

## Cc1ccc(NC(=O)c2csc3ccccc3c2=O)cc1C
SH-SY5Y [4]
  Activity: Non-Toxic
[1]
  IC50: 3.35 nM
Homo sapiens
  Ratio IC50: > 2990
Caco-2
  Activity: Non-Toxic
MAO-A
  inhibition at 0.5 h, 10 µM: 0.2%

## O=C(Nc1ccc(Cl)c(Cl)c1)C1COc2ccccc2C1 (centres undefined)
SH-SY5Y [4]
  Activity: Non-Toxic
[1]
  IC50: 78.8 nM
Homo sapiens
  Ratio IC50: > 127
Caco-2
  Activity: Non-Toxic
MAO-A
  inhibition at 0.5 h, 10 µM: 16.4%

## Cc1ccc(NC(=O)c2cc3ccccc3n(C)c2=O)cc1C
[2]
  inhibition at 10 µM: 21%
MAO-A
  inhibition at 0.5 h, 10 µM: 7.65%

## C[C@H](NCc1ccc(OCc2cccc(F)c2)cc1)C(N)=O [SAFINAMIDE]
[16]
  TDI: Active
MAO-A
  inhibition at 0.5 h, 10 µM: 30.5%

## Cc1ccc(NC(=O)c2cc3ccccc3[nH]c2=O)cc1C
[2]
  inhibition at 10 µM: 8.1%
MAO-A
  inhibition at 0.5 h, 10 µM: 1.32%

## O=C(Nc1ccc(Cl)c(Cl)c1)C1=Cc2ccccc2OC1
SH-SY5Y [4]
  Activity: Non-Toxic
MCF7 [7]
  Activity: < 10%
[8]
  Activity: Not Active
SH-SY5Y [9]
  Activity: inactive
[1]
  IC50: 3.16 nM
Homo sapiens
  Ratio IC50: 1300
[5]
  IC50: 4130 nM
Caco-2
  Activity: Non-Toxic
HEK293 [10]
  IC50: Not Active
SH-SY5Y [11]
  Activity: inactive
HEK293 [12]
  Activity: < 10%
MCF7 [13]
  IC50: Not Active
HUVEC [14]; Homo sapiens, HUVEC, read-out: IC50
  IC50: 8400 nM
HUVEC [15]
  Activity: 64.4%
hERG
  inhibition at 2 h, 10 µM: < 10%

## Cn1c(=O)c(C(=O)Nc2ccc(Cl)c(Cl)c2)cc2ccccc21
[3]
  solubility: Insoluble

## Cc1ccc(NC(=O)c2cc3ccccc3oc2=O)cc1C
SH-SY5Y [6]
  Activity: < 85%
SH-SY5Y [4]
  Activity: Non-Toxic
Caco-2
  Activity: Non-Toxic
MAO-A
  inhibition at 0.5 h, 10 µM: 26.8%

## O=C(Nc1cccc(Cl)c1)c1cc2ccccc2[nH]c1=O
[2]
  inhibition at 10 µM: 8.9%
MAO-A
  inhibition at 0.5 h, 10 µM: 2.65%

## O=C(Nc1ccc(Cl)c(Cl)c1)c1cc2ccccc2[nH]c1=O
[3]
  solubility: Insoluble

## Cn1c(=O)c(C(=O)Nc2cccc(Cl)c2)cc2ccccc21
[3]
  solubility: Insoluble

## Cc1ccc(NC(=O)c2coc3ccccc3c2=O)cc1C
SH-SY5Y [6]
  Activity: < 85%
SH-SY5Y [4]
  Activity: Non-Toxic
MCF7 [7]
  Activity: < 10%
[8]
  Activity: Not Active
SH-SY5Y [9]
  Activity: inactive
Caco-2
  Activity: Non-Toxic
HEK293 [10]
  IC50: Not Active
SH-SY5Y [11]
  Activity: inactive
HEK293 [12]
  Activity: < 10%
MCF7 [13]
  IC50: Not Active
HUVEC [14]; huvec
  IC50: Not Active
HUVEC [15]
  Activity: < 10%
hERG
  inhibition at 2 h, 10 µM: < 10%

## O=C(Nc1cccc(Cl)c1)C1COc2ccccc2C1 (centres undefined)
[1]
  IC50: 957 nM
Homo sapiens
  Ratio IC50: > 10.4
MAO-A
  inhibition at 0.5 h, 10 µM: 10.9%

## O=C(Nc1ccc(Cl)c(Cl)c1)c1cc2ccccc2oc1=O
[3]
  solubility: Insoluble
